# From ChEMBL document CHEMBL3525900, “Pharmacokinetics, distribution, and metabolism of [14C]sunitinib in rats, monkeys, and humans” (Drug Metab Dispos, 2012)
# How the values were obtained:
# [1] = Drug concentration in male albino rat thyroid gland assessed as radioactivity per gram of tissue at 20 mg/kg administered as single dose via gastric gavage measured after 3 hrs by autoradiographic analysis; type: ADME, organism-based; set-up: dose 20 mg/kg, dosed compound name [14C]Sunitinib; details: in vivo, po
# [2] = Drug concentration in female albino rat eye assessed as radioactivity per gram of tissue at 20 mg/kg administered as single dose via gastric gavage measured after 24 hrs by autoradiographic analysis; type: ADME, organism-based; set-up: dose 20 mg/kg, dosed compound name [14C]Sunitinib; details: in vivo, po
# Summary of the method: (§1)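 Sprague Dawley albino rats, ca 7-8 weeks old, dosed once by gastric gavage with [14C]sunitinib L-malate (15 mg freebase/kg, 100 µCi/kg). One male and one female killed by CO2 at 3, 6, 24, 72 and 168 h. Carcasses frozen in solid CO2/hexane, embedded and cut into 30 µm sagittal sections, then freeze-dried. Radioactivity quantified by whole-body autoradiography against standards by regression, background subtracted.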
# Adrenal = assay: Drug concentration in male albino rat adrenal assessed as radioactivity per gram of tissue at 20 mg/kg administered as single dose via gastric gavage measured after 72 hrs by autoradiographic analysis; type: ADME, organism-based; set-up: dose 20 mg/kg, dosed compound name [14C]Sunitinib; details: in vivo, po
# [3] = Drug concentration in female albino rat skeletal muscle assessed as radioactivity per gram of tissue at 20 mg/kg administered as single dose via gastric gavage measured after 24 hrs by autoradiographic analysis; type: ADME, organism-based; set-up: dose 20 mg/kg, dosed compound name [14C]Sunitinib; details: in vivo, po
# Spleen [4] = assay: Drug concentration in male Lister Hooded pigmented rat spleen assessed as radioactivity per gram of tissue at 20 mg/kg administered as single dose via gastric gavage measured after 24 hrs by autoradiographic analysis; type: ADME, organism-based; set-up: dose 20 mg/kg, dosed compound name [14C]Sunitinib; details: in vivo, po
# Heart [5] = assay: Drug concentration in male albino rat heart assessed as radioactivity per gram of tissue at 20 mg/kg administered as single dose via gastric gavage measured after 6 hrs by autoradiographic analysis; type: ADME, organism-based; set-up: dose 20 mg/kg, dosed compound name [14C]Sunitinib; details: in vivo, po
# Small intestine [6] = assay: Drug concentration in male albino rat small intestine assessed as radioactivity per gram of tissue at 20 mg/kg administered as single dose via gastric gavage measured after 3 hrs by autoradiographic analysis; type: ADME, organism-based; set-up: dose 20 mg/kg, dosed compound name [14C]Sunitinib; details: in vivo, po
# Stomach = assay: Drug concentration in female albino rat stomach assessed as radioactivity per gram of tissue at 20 mg/kg administered as single dose via gastric gavage measured after 6 hrs by autoradiographic analysis; type: ADME, organism-based; set-up: dose 20 mg/kg, dosed compound name [14C]Sunitinib; details: in vivo, po
# Cynomolgus monkey = assay: Cmax as total radioactivity in female cynomolgus monkey plasma at 6 mg/kg, po administered as single dose by LC/MS/MS analysis; type: ADME, organism-based, Macaca fascicularis; set-up: dose 6 mg/kg, dosed compound name [14C]Sunitinib, route oral; details: in vivo
# Summary of the method: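 Cynomolgus monkeys of both sexes received one oral gavage of [14C]sunitinib L-malate at 6 mg/kg (37 µCi/kg). Femoral-vein blood was taken into heparin from 0.5 to 336 h. Plasma was kept cold and protected from light, then stored at -80 °C. Total radioactivity was by scintillation counting and sunitinib by methanol-extraction LC-MS-MS. Cmax was from raw data, t½ from the log-linear terminal slope, AUC(0-∞) by linear trapezoidal rule.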
# Thymus = assay: Drug concentration in female Lister Hooded pigmented rat thymus assessed as radioactivity per gram of tissue at 20 mg/kg administered as single dose via gastric gavage measured after 24 hrs by autoradiographic analysis; type: ADME, organism-based; set-up: dose 20 mg/kg, dosed compound name [14C]Sunitinib; details: in vivo, po
# Summary of the method: (§2)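 Lister Hooded (pigmented) rats, ca 7-8 weeks old, acclimated 7 days, given [14C]sunitinib L-malate by gastric gavage at 20 mg/kg (15 mg freebase/kg, 100 µCi/kg). One male and one female killed by CO2 at 24, 72, 168 and 336 h. Carcasses frozen in solid CO2/hexane and embedded in frozen cellulose. 30 µm sagittal cryosections were freeze-dried. Tissue radioactivity measured by quantitative whole-body autoradiography against calibration standards, with background subtracted.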
# Zone of skin [7] = assay: Drug concentration in female albino rat abdomen skin assessed as radioactivity per gram of tissue at 20 mg/kg administered as single dose via gastric gavage measured after 6 hrs by autoradiographic analysis; type: ADME, organism-based; set-up: dose 20 mg/kg, dosed compound name [14C]Sunitinib; details: in vivo, po
# Summary of the method: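 Sprague Dawley (albino) rats, ca 7-8 weeks old, received a single gastric-gavage dose of [14C]sunitinib L-malate at 20 mg/kg (15 mg freebase/kg, 100 µCi/kg). One animal per sex killed by CO2 at 3, 6, 24, 72 and 168 h, then frozen in CO2/hexane. 30 µm sagittal sections were cut and freeze-dried. Radioactivity per gram quantified by whole-body autoradiography using regression against standards. LOQ 0.04–0.06 µg freebase equiv/g.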
# Spleen [8] = assay: Drug concentration in female albino rat spleen assessed as radioactivity per gram of tissue at 20 mg/kg administered as single dose via gastric gavage measured after 3 hrs by autoradiographic analysis; type: ADME, organism-based; set-up: dose 20 mg/kg, dosed compound name [14C]Sunitinib; details: in vivo, po
# Lung = assay: Drug concentration in female albino rat lung assessed as radioactivity per gram of tissue at 20 mg/kg administered as single dose via gastric gavage measured after 24 hrs by autoradiographic analysis; type: ADME, organism-based; set-up: dose 20 mg/kg, dosed compound name [14C]Sunitinib; details: in vivo, po; summary of the method: as §1
# [9] = Drug concentration in female albino rat lymph node assessed as radioactivity per gram of tissue at 20 mg/kg administered as single dose via gastric gavage measured after 6 hrs by autoradiographic analysis; type: ADME, organism-based; set-up: dose 20 mg/kg, dosed compound name [14C]Sunitinib; details: in vivo, po; summary of the method: as §1
# Small intestine [10] = assay: Drug concentration in male Lister Hooded pigmented rat small intestine assessed as radioactivity per gram of tissue at 20 mg/kg administered as single dose via gastric gavage measured after 24 hrs by autoradiographic analysis; type: ADME, organism-based; set-up: dose 20 mg/kg, dosed compound name [14C]Sunitinib; details: in vivo, po
# Small intestine [11] = assay: Drug concentration in female Lister Hooded pigmented rat small intestine assessed as radioactivity per gram of tissue at 20 mg/kg administered as single dose via gastric gavage measured after 24 hrs by autoradiographic analysis; type: ADME, organism-based; set-up: dose 20 mg/kg, dosed compound name [14C]Sunitinib; details: in vivo, po; summary of the method: as §2
# Zone of skin [12] = assay: Drug concentration in female Lister Hooded pigmented rat abdomen skin assessed as radioactivity per gram of tissue at 20 mg/kg administered as single dose via gastric gavage measured after 72 hrs by autoradiographic analysis; type: ADME, organism-based; set-up: dose 20 mg/kg, dosed compound name [14C]Sunitinib; details: in vivo, po
# Summary of the method: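 Pigmented Lister Hooded rats, 7-8 weeks old, received [14C]sunitinib L-malate by gavage at 20 mg/kg (15 mg freebase/kg, 100 µCi/kg). One rat per sex was killed by CO2 at each of 24, 72, 168 and 336 h. Carcasses were frozen in solid CO2/hexane and cut into 30 µm sagittal sections, then freeze-dried. Tissue radioactivity was quantified by whole-body autoradiography calibrated against standards by regression (LOQ 0.04–0.06 µg eq/g).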
# Homo sapiens = assay: Apparent oral clearance as total radioactivity in human plasma at 50 mg, po administered as single dose measured up to 24 hrs by LC/MS/MS analysis; type: ADME, organism-based; set-up: dosed compound name [14C]Sunitinib; details: in vivo
# Rattus norvegicus = assay: Total drug recovery in female Sprague-Dawley rat at 5 mg/kg, iv administered as single dose during 0 to 72 hrs by liquid scintillation counting; type: ADME, organism-based; set-up: dose 5 mg/kg, dosed compound name [14C]Sunitinib, route intravenous; details: in vivo
# Liver [13] = assay: Drug concentration in male albino rat liver assessed as radioactivity per gram of tissue at 20 mg/kg administered as single dose via gastric gavage measured after 3 hrs by autoradiographic analysis; type: ADME, organism-based; set-up: dose 20 mg/kg, dosed compound name [14C]Sunitinib; details: in vivo, po
# Brain = assay: Drug concentration in male Lister Hooded pigmented rat brain assessed as radioactivity per gram of tissue at 20 mg/kg administered as single dose via gastric gavage measured after 168 hrs by autoradiographic analysis; type: ADME, organism-based; set-up: dose 20 mg/kg, dosed compound name [14C]Sunitinib; details: in vivo, po
# Liver [14] = assay: Drug concentration in female albino rat liver assessed as radioactivity per gram of tissue at 20 mg/kg administered as single dose via gastric gavage measured after 24 hrs by autoradiographic analysis; type: ADME, organism-based; set-up: dose 20 mg/kg, dosed compound name [14C]Sunitinib; details: in vivo, po; summary of the method: as §1
# [15] = Drug concentration in female Lister Hooded pigmented rat eye assessed as radioactivity per gram of tissue at 20 mg/kg administered as single dose via gastric gavage measured after 336 hrs by autoradiographic analysis; type: ADME, organism-based; set-up: dose 20 mg/kg, dosed compound name [14C]Sunitinib; details: in vivo, po; summary of the method: as §2
# Heart [16] = assay: Drug concentration in female albino rat heart assessed as radioactivity per gram of tissue at 20 mg/kg administered as single dose via gastric gavage measured after 24 hrs by autoradiographic analysis; type: ADME, organism-based; set-up: dose 20 mg/kg, dosed compound name [14C]Sunitinib; details: in vivo, po; summary of the method: as §1
# Large intestine = assay: Drug concentration in male Lister Hooded pigmented rat large intestine assessed as radioactivity per gram of tissue at 20 mg/kg administered as single dose via gastric gavage measured after 168 hrs by autoradiographic analysis; type: ADME, organism-based; set-up: dose 20 mg/kg, dosed compound name [14C]Sunitinib; details: in vivo, po
structure (smiles),measurement,setting,value
CCN(CC)CCNC(=O)c1c(C)[nH]c(/[14CH]=C2\C(=O)Nc3ccc(F)cc32)c1C.O=C(O)C[C@H](O)C(=O)O,Radiolabel recovery,[1],18.4 ugequiv
same,Radiolabel recovery,[2],0.43 ugequiv
same,Radiolabel recovery,Adrenal,1.52 ugequiv
same,Radiolabel recovery,[3],0.33 ugequiv
same,Radiolabel recovery,Spleen [4],1.63 ugequiv
same,Radiolabel recovery,Heart [5],4.61 ugequiv
same,Radiolabel recovery,Small intestine [6],8.91 ugequiv
same,Radiolabel recovery,Stomach,8.54 ugequiv
same,Cmax,Cynomolgus monkey,214 ngequiv/ml
same,Radiolabel recovery,Thymus,0.88 ugequiv
same,Radiolabel recovery,Zone of skin [7],4.73 ugequiv
same,Radiolabel recovery,Spleen [8],30.72 ugequiv
same,Radiolabel recovery,Lung,1.64 ugequiv
same,Radiolabel recovery,[9],14.48 ugequiv
same,Radiolabel recovery,Small intestine [10],0.82 ugequiv
same,Radiolabel recovery,Small intestine [11],1.16 ugequiv
same,Radiolabel recovery,Zone of skin [12],0.26 ugequiv
same,CL/F,Homo sapiens,23.5 L/h
same,Radiolabel recovery,Rattus norvegicus,87.4%
same,Radiolabel recovery,Liver [13],15.71 ugequiv
same,Radiolabel recovery,Brain,0.06 ugequiv
same,Radiolabel recovery,Liver [14],2.8 ugequiv
same,Radiolabel recovery,[15],56.9 ugequiv
same,Radiolabel recovery,Heart [16],0.73 ugequiv
same,Radiolabel recovery,Large intestine,0.06 ugequiv
